Here are results for 9 compounds from publication PMC4410366 (Biochemistry, 2015).

Entries after “also recorded” stand apart in the source; their conditions may differ. Read-outs that look alike come from different tables or passages of the source. A value given as a limit tells only on which side of the number the result lay.

Assay [1] has as its target T1, recombinant murine iNOS (Mus musculus, UniProt P29477). The assay is described as follows: Hemoglobin assay for iNOS activity. The following applies: different concentrations of inhibitor and L-arginine. The format is biochemical.
The next assay addresses iNOS dimer (Mus musculus, UniProt P29477). The assay can be described thus: LT-PAGE assay of iNOS dimer/monomer after inactivation. Type of assay: biochemical, murine. The conditions noted are these: native iNOS control 65 ± 5.
In assay [2] the target is T1, recombinant murine iNOS. The conditions noted are these: cited from earlier work.
The target of assay [3] is T2, iNOS heme cofactor (Mus musculus, UniProt P29477). The conditions noted are these: LC-electrospray MS and HPLC; cited from earlier work.
The subject of the next assay is NOS. The conditions noted are these: cited from earlier work.
Assay [4] concerns the target T1, recombinant murine iNOS. The assay can be described thus: Irreversible inhibition kinetics. The format is biochemical. The following applies: for Inactivation (irreversible inhibition) of iNOS: qualitative; for Ki: Kitz and Wilson.
The target of assay [5] is T1, recombinant murine iNOS. The assay can be described thus: Determination of substrate activity. The format is biochemical. The following applies: up to 2 mM. The method in brief: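 Recombinant murine iNOS expressed in E. coli. NO output is read as oxyhemoglobin oxidised to metHb, by absorbance change at 401 nm over the first 60 s at 37 °C. The mix holds NADPH 100 µM, oxyHb 0.125 mg/mL and tetrahydrobiopterin 10 µM in 100 mM Hepes pH 7.4. Test compound is tested up to 2 mM. The reaction starts on adding enzyme.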

In assay [6] the target is T2, iNOS heme cofactor. The assay is described as follows: HPLC and LC/MS determination of heme and biliverdin after treatment of iNOS. The format is biochemical, murine. The conditions noted are these: for Biliverdin formation: HPLC with UV or MS detection; for Heme loss: qualitative. The method, boiled down:
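After iNOS treatment with test compound, biliverdin is analysed by LC/MS with diode-array detection at 401 nm. Column is C18 reversed-phase, with water and acetonitrile each containing 0.1% TFA, at 1.0 mL/min. Solvent B rises linearly from 40% to 60% over 10 min, then returns to 40% within 2 min and holds 3 min.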

The target of assay [7] is T1, recombinant murine iNOS. The assay can be described thus: HPLC / LC/MS of amino acid metabolites from inactivation mixtures. Type of assay: biochemical. The following applies: OPA/MCE derivatization HPLC. The method in brief: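 E. coli-expressed murine iNOS is incubated with test compound (2 mM stock), NADPH (39 mM stock), H4B (8 mM stock), catalase and glycerol in Hepes 100 mM pH 7.4 for 3 h at 37 °C. Aliquots are derivatised with o-phthalaldehyde/2-mercaptoethanol (20:1 v/v). Separation is C18 reversed-phase HPLC, 50 mM sodium acetate pH 5.9 to 80% methanol gradient, 1.0 mL/min, detection at 340 nm.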

T1 sequence (P29477 whole entry): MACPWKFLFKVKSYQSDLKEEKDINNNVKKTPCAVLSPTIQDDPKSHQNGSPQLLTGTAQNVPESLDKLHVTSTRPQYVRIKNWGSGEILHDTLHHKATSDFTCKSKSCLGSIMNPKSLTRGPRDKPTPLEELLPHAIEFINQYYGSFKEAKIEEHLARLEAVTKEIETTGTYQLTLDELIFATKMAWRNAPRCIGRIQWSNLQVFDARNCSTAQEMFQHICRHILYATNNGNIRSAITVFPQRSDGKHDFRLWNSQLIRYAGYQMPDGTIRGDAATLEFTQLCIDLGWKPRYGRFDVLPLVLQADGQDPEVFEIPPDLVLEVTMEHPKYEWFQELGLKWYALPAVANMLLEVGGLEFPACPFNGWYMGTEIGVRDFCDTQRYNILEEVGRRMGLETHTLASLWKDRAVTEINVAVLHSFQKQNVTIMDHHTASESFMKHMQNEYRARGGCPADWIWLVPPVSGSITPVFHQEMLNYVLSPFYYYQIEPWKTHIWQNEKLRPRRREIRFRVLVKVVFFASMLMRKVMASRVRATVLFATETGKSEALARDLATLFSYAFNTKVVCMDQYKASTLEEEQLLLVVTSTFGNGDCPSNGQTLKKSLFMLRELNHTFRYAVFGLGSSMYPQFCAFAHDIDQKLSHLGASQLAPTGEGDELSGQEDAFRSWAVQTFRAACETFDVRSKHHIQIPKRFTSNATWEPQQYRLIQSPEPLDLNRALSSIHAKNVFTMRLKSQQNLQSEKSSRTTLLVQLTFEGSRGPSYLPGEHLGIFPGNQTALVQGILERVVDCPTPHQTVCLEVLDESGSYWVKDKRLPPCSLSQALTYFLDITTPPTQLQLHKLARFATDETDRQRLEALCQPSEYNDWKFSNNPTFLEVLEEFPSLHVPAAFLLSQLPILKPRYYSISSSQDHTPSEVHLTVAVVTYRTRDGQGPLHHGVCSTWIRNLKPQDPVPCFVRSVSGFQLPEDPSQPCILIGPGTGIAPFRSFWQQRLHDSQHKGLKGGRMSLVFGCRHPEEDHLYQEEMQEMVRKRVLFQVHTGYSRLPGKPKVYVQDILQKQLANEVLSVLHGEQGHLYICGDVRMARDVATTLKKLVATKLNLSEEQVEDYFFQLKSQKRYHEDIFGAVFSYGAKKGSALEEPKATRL

Turning to `CC(=N)NCCC[C@H](N)C(=O)O` [Compound 4, N^5-(1-iminoethyl)-L-ornithine], the Inhibition type result on recombinant murine iNOS [1] is recorded as “competitive”. In addition, the “% iNOS Dimer remaining after inactivation” value (“% iNOS Dimer remaining” below) at iNOS dimer worked out at 51 ± 4%. In addition, on recombinant murine iNOS [2], the “Inactivation of iNOS” value is “time-, concentration-, and NADPH-dependent iNOS inactivator”. Moreover, the “Conversion of active site heme in iNOS to biliverdin” value on iNOS heme cofactor [3] is “convert the active site heme in iNOS to biliverdin IXα”.

On to `CN=C(NC)NCCCC(N)C(=O)O` (stereo not shown) [Compound 6a, N^ω, N^ωω-dimethylarginine], for which, in the assay with NOS, the NOS inhibition entry is recorded as “endogenous NOS inhibitor”.

On to `CN=C(NC)NCCCC(N)C(=O)O` (stereo not shown) [Compound 6b, N^ω,N’^ω-dimethylarginine], for which, in the assay with NOS, the NOS inhibition result is “inactive”.

For the compound `N=CNCCC[C@H](N)C(=O)O` [Compound 7], at recombinant murine iNOS [4], the “Inactivation (irreversible inhibition) of iNOS” value is on record as “does not act as a substrate or as an inactivator; also recorded: did not inactivate iNOS”. For the same compound, the “Substrate activity (NO generation / products)” value on recombinant murine iNOS [5] is recorded as “does not act as a substrate”.

With `CCC(=N)NCCC[C@H](N)C(=O)O` [Compound 8], on recombinant murine iNOS [4] (iNOS inactivation), the kinact/KI – broadly, the second-order rate constant of inactivation – is 5.17 ± 0.467 M⁻¹ s⁻¹ and the Ki came to 243 ± 31.4 µM. Also, the inactivation rate constant (kinact) (commonly the maximal first-order rate at which the target is inactivated) at recombinant murine iNOS [4] (iNOS inactivation, 37 °C) worked out at 0.0743 ± 0.0073 min⁻¹. The “Inactivation (irreversible inhibition) of iNOS” value at recombinant murine iNOS [4] is “inactivators; also recorded: irreversible inhibitors; also recorded: weak irreversible inhibition; also recorded: time-, concentration-, and NADPH-dependent inhibitor”. In addition, at iNOS dimer, the “% iNOS Dimer remaining” value came to 46 ± 2%. Besides, on recombinant murine iNOS [5], the “Substrate activity (NO generation / products)” value is “no nitric oxide was formed”. Also, at iNOS heme cofactor [6], the “Heme lost by incubation with iNOS” value is given as less than 5%, the Biliverdin formation entry is on record as “No apparent heme loss or biliverdin formation; also recorded: no biliverdin could be detected” and the Heme loss result is given as “No apparent heme loss”. Also, on recombinant murine iNOS [7], the “Metabolites from inactivation of iNOS” value is given as “none was detected; also recorded: no 22 was observed”.

With `CCCC(=N)NCCC[C@H](N)C(=O)O` [Compound 9], at recombinant murine iNOS [4] (iNOS inactivation), the kinact/KI was found to be 3.3 ± 0.16 M⁻¹ s⁻¹ and the Ki is 674 ± 80 µM. The maximal inactivation rate constant (kinact) at recombinant murine iNOS [4] (iNOS inactivation, 37 °C) is 0.131 ± 0.0095 min⁻¹. The “Inactivation (irreversible inhibition) of iNOS” value on recombinant murine iNOS [4] was “inactivators; also recorded: irreversible inhibitors; also recorded: weak irreversible inhibition”. The “% iNOS Dimer remaining” value at iNOS dimer is 47 ± 5%. Besides, the “Substrate activity (NO generation / products)” value at recombinant murine iNOS [5] is listed as “no nitric oxide was formed”. At iNOS heme cofactor [6], the “Heme lost by incubation with iNOS” value is given as less than 5%, the Biliverdin formation entry is listed as “No apparent heme loss or biliverdin formation; also recorded: no biliverdin could be detected” and the Heme loss result is recorded as “No apparent heme loss”. Moreover, on recombinant murine iNOS [7], the “Metabolites from inactivation of iNOS” value is “none was detected”.

As for `CC(C)C(=N)NCCC[C@H](N)C(=O)O` [Compound 10], the “Inactivation (irreversible inhibition) of iNOS” value at recombinant murine iNOS [4] is on record as “No inactivation was observed”.

In the case of `[2H]C([2H])([2H])C([2H])([2H])C(=N)NCCC[C@H](N)C(=O)O` [Compound 26, (S)-2-amino-5-(propanimidamido-2,2,3,3,3-d5)pentanoic acid], at recombinant murine iNOS [4], the kinact was 0.073 min⁻¹, the kinact/KI is 4.42 M⁻¹ s⁻¹ and the “Inactivation (irreversible inhibition) of iNOS” value was “inactivated iNOS”. Further, the “H/D ratio of KI” value on recombinant murine iNOS [4] (8 versus 26) is reported as 0.884 ± 0.068.

As to `CC(=N)NCc1cccc(CN)c1` [Compound 1400W, N-(3-(aminomethyl)benzyl)acetamidine], at iNOS heme cofactor [3], the “Conversion of active site heme in iNOS to biliverdin” value was “convert the active site heme in iNOS to biliverdin IXα”.
